System: MS2 coat protein
Experiment: apparent Kd, MS2 coat protein; higher = weaker binding; RNA-MaP array; FMN 200 µM where present
How it was run: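 Green signal was scaled to red-channel RNA signal and control-cluster median Fmax, and the apparent Kd was taken as the median of filtered per-cluster binding-curve fits. The binding series used SNAP-549-labelled MS2 coat protein from 0.7 or 1.5 nM, doubling to 3 µM, on designs transcribed by stalled E. coli RNA polymerase on Illumina sequencing-chip clusters. Each series ran without and then with constant ligand in 100 mM Tris-HCl pH 7.5, 80 mM KCl, 4 mM MgCl2, BSA, DTT, yeast tRNA and Tween-20.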

[1] = designed as: ON switch for flavin mononucleotide, no ligand
[2] = ligand present: flavin mononucleotide, designed as: ON switch for flavin mononucleotide
[3] = designed as: OFF switch for flavin mononucleotide, no ligand
[4] = ligand present: flavin mononucleotide, designed as: OFF switch for flavin mononucleotide

UGGUACUAGGGAGGAUAUAGGAAGAUACAUGAGGAUCACCCAUGUUUAAGAAUGCCGAGAGGCAACUAGAAGGCCCUAGUACCU
apparent Kd [1]: 5 nM | apparent Kd [2]: 4.74 nM

UUUAUUUAGGCAGGAUAUACAUGUAUAUAUAUUUCUUUAUAUAUUAUUACAUGAGGAUCACCCAUGUAGAAGGGCCUUAUUAUA
apparent Kd [3]: 69.3 nM | apparent Kd [4]: 88.9 nM

AAUGAGCGAGGAUAUGCAACUGUAUGACCUACGUGUGCCAGACAUGAGGAUCACCCAUGUAGAAGGUGCUUUCC
apparent Kd [3]: 59.7 nM | apparent Kd [4]: 51.3 nM

GUGAGUAGUCAGGAUAUGCUGUACAAAAGUACAGCAGAAGGGAUUACAUGAGGAUCACCCAUGUUUACCUCAUG
apparent Kd [3]: 574 nM | apparent Kd [4]: 884 nM

AGAGAAUACUCAGGAUAUCUUAAUAGAAAGAAUAGAGAAGGGAGACAUGAGGAUCACCCAUGUGAAGUCUUGAGACUACAUGGU
apparent Kd [3]: 291 nM | apparent Kd [4]: 442 nM

AUUAGCUCGUCAGGAUAUACGUCACUGCGUCAGCAGUGUGGUAAGAUCACAUGAGGAUCACCCAUGUAGAAGGGACGAGCUGAU
apparent Kd [3]: 13 nM | apparent Kd [4]: 289 nM

GUAGCAUACCGAGGAUAUUCAGGGCGUGGAUAUACAUGAGGAUCACCCAUGUGGCGGAAGCCUAGGGAGAAGGCGGGAUGCUAC
apparent Kd [1]: 22.3 nM | apparent Kd [2]: 15.5 nM

UUUGAGUUCCGAGGCCGCGAGUUCACAGAAGGCAUUAUUACAUGAGGAUCACCCAUGUGGGUACAUGAGGAUAUGUGAUAUGCG
apparent Kd [1]: 20.8 nM | apparent Kd [2]: 6.55 nM

GCACUGGCAGGAUAUACAUGAGGAUCACCCAUGUGACCCUUGAAGUACUCGCGUACUCGUAGAAGGGCCUGUGC
apparent Kd [3]: 102 nM | apparent Kd [4]: 520 nM

UAUGUGAGAGGAUAUACUGAACCCAACCUAGAUUCUCACGAACAUGAGGAUCACCCAUGUAGAAGGCUCCGUGU
apparent Kd [3]: 124 nM | apparent Kd [4]: 394 nM

UUUAUGUAAGGAUAUGCGGGCGGGCGUGUUUAUGUUUGUUUGUAGAAGGUACAUGAGGAUCACCCAUGUAGUGG
apparent Kd [3]: 90.1 nM | apparent Kd [4]: 172 nM

GCGAUUGCGUAGAAGGUACUAUAAAAUACACUGUAAGGAUAUACAAACAUGAGGAUCACCCAUGUAAAUGGAAUUUGCAAUCGC
apparent Kd [1]: 7.8 nM | apparent Kd [2]: 6.43 nM

AACGGGUCAGGAUAUUGUUAGUUUAGUUGUUUGUAUUAGUUCGAGAAGGGACAUGAGGAUCACCCAUGUGGUAA
apparent Kd [3]: 66.1 nM | apparent Kd [4]: 62 nM

GUCAGCUCGUCAGGAUAUACAUGAGGAUCACCCAUGUGAUCAAUAGCAGCUUCGGCUGCAUUAAUGUAGAAGGGACGAGCUGAU
apparent Kd [3]: 267 nM | apparent Kd [4]: 69.2 nM

UGCGUACAAGCAAACAUGAGGAUCACCCAUGUGGUCUUAUGCGAGGAUAUCGGGAAGGAGGAUUCCGAGAAGGUGCGGUGAGCC
apparent Kd [1]: 31.4 nM | apparent Kd [2]: 26.5 nM

GCCAUCGCAUGAGGAUAUGGUCUGGUUUCCAGACCAGAAGGCAUGUCAUAAGACAUGAGGAUCACCCAUGUAGUUAAGAUGGCA
apparent Kd [1]: 714 nM | apparent Kd [2]: 47.7 nM

GUAUAGAUUACAUGAGGAUCACCCAUGUCAGAACGGGUAAUCAGAAGGUAUUAUUAGAGAAAGGGUAAGGAUAUGAUUUUAUAU
apparent Kd [1]: 598 nM | apparent Kd [2]: 389 nM

GCAGAGCCUGACAUGAGGAUCACCCAUGUUAGAUUGUUAUGUCAGGAUAUUGUCUAGCAACUAGACAAGAAGGGAUGCUCUGCG
apparent Kd [1]: 341 nM | apparent Kd [2]: 27.8 nM

ACUACGUUAGCGAUAUGAUCGAGAGAUCAUGUCGCUAUAUUUAGAAGGACAUGAGGAUCACCCAUGUAGGAUAUGGGUCGUGGA
apparent Kd [1]: 158 nM | apparent Kd [2]: 35.7 nM

CCUUUGUCAGGAUAUCAGAACACGCCCGUAGGGAGUGCAAAUGAGAAGGGACAUGAGGAUCACCCAUGUACAGA
apparent Kd [3]: 33.2 nM | apparent Kd [4]: 114 nM

AAAAAGUCAGGAUAUGUAGCAAAAGGUGAUCAAAAAAAGCUACAGAAGGGACAUGAGGAUCACCCAUGUAAAAA
apparent Kd [3]: 262 nM | apparent Kd [4]: 336 nM

AUUAAGCAGCAGGAUAUAAGUAUCUAAAGGUGGUUAGAAGGGCUGACAUGAGGAUCACCCAUGUGCUCUUCGUG
apparent Kd [3]: 15.7 nM | apparent Kd [4]: 21.1 nM

UAGAUGGGAGGAUAUACGUAUAUGCAGGUUCGUGUGGUGCUACAUGAGGAUCACCCAUGUAGAAGGCCCGUCUU
apparent Kd [4]: 38.6 nM

GGCGUUGAAGGAUAUUGAUAUCCGGACAUGAGGAUCACCCAUGUGAGACAUACUUAUAUGCGAGAAGGUCAGGCCC
apparent Kd [3]: 160 nM | apparent Kd [4]: 139 nM

ACAUGAUAUGUAGGAUAUCACAUUAAUUGAUUAAUAAUUGAAUAUAGGAUUUGAGAAGGACAUUUACAUGAGGAUCACCCAUGU
apparent Kd [3]: 17.6 nM | apparent Kd [4]: 13.1 nM

GGGUACAUCGGAGGAUAUCAUGUAAAUACAUGAGGAUCACCCAUGUCGAUGGAGACAUCGGAGAUUGAGAAGGCCGAUGUUCCG
apparent Kd [1]: 202 nM | apparent Kd [2]: 9.84 nM

UUGAUUAUACAAGGAUAUCAAUUGUAAUUAAGACUUACAUGAGGAUCACCCAUGUUAAUAUUUUUUGAGAAGGUGUAUUUUCAG
apparent Kd [1]: 25.4 nM | apparent Kd [2]: 21.9 nM

GCGUACUGAGGAUAUACAUGAGGAUCACCCAUGUUUCACAGCAUAUGUGAAGUUUUUUGUAGAAGGCAGUAUGC
apparent Kd [3]: 29.6 nM | apparent Kd [4]: 163 nM

GGCGGCGCGGGCCACCGCAGGGCCAGAAGGACAUGAGGAUCACCCAUGUGGCAGGACAGGGCGGUGUAGGAUAUGGCAGGCUCG
apparent Kd [3]: 11.9 nM | apparent Kd [4]: 43.3 nM

GACUGCAGAGGAUAUACAUGAGGAUCACCCAUGUGAGAUGCCUGACAGGUGUUGCUGAGUAGAAGGCUGCACUG
apparent Kd [3]: 14.1 nM | apparent Kd [4]: 21 nM

CCGGAAACGGGUAGCUGUACAUGAGGAUCACCCAUGUGAUCAUAGGAUAUGGAUGGUAAUUCCAUCCAGAAGGAUGUCAGCUAC
apparent Kd [1]: 216 nM | apparent Kd [2]: 715 nM

GGAUGACAAAGUCAUCCUAUUCGAACAUGAGGAUCACCCAUGUAGGAUAUGCUACUCAAAGAGUAGCAGAAGGACAUGUGCUUU
apparent Kd [3]: 37.6 nM | apparent Kd [4]: 165 nM

CUGUUCGGUGUAGGAUAUGCAUAUUCCCAUUAUGCAGAAGGACAUGAGGAUCACCCAUGUAUGUUAUUAUCAUGUGUUACAUGC
apparent Kd [3]: 38.2 nM | apparent Kd [4]: 90.2 nM

AAAUAAAGCAGUGUGGUAAGAUCACAUGAGGAUCACCCAUGUAAGGAUAUCUGUCCUAAAAGGACAGAGAAGGUACGUCACUGC
apparent Kd [3]: 18.9 nM | apparent Kd [4]: 79.6 nM

GUGGUCAGACAUGAGGAUCACCCAUGUGGAAUAAAUAACAGACAGGAUAUCCAAUAUAGGAUAUAGGAGAAGGGUCGAUUGGUG
apparent Kd [1]: 73.1 nM | apparent Kd [2]: 74.2 nM

UGGUCGGAGACAGGAUAUGUGACUGCAUAGUGCACAGAAGGGUCUACAUGAGGAUCACCCAUGUCACCGAACACCAAACAACAA
apparent Kd [1]: 412 nM | apparent Kd [2]: 41.2 nM

ACAUUGAAUGUGAGGAUAUCGAUGUGAUGGGUUGUCGAGAAGGCACAUGAGGAUCACCCAUGUGGGUUGUAGCA
apparent Kd [3]: 144 nM | apparent Kd [4]: 362 nM

GAGUGGUGGAGAGGAUAUGCAUUGUUAUUCACUGUAGAAGGUUCUAACAUGAGGAUCACCCAUGUAGGACUAUUCCUGUGUUUU
apparent Kd [1]: 13.5 nM | apparent Kd [2]: 11.1 nM

GGCAUAAACGAGGAUAUCGAUACGGAAACGUAUCGAGAAGGUGUAACAUGAGGAUCACCCAUGUUCCUCAAGCC
apparent Kd [3]: 38.6 nM | apparent Kd [4]: 39.5 nM

UGGUACUAGGGAGGAUAUGGGAAGAUACAUGAGGAUCACCCAUGUUUAAGAAUGCCGAGAGGCAACUAGAAGGCCCUAGCACCU
apparent Kd [1]: 426 nM | apparent Kd [2]: 19 nM

AUACUCAUGUAAGGAUAUGCAGCCGUUUCGGCUGCAGAAGGUACUAAAAUACAUGAGGAUCACCCAUGUCUCUCGCAUUGCGAG
apparent Kd [1]: 753 nM | apparent Kd [2]: 117 nM

GCUGGACAAGGAUAUACAUUCGUGCUUCGGCACGUAAGAUCACAUGAGGAUCACCCAUGUAGAAGGUGUCCAGC
apparent Kd [3]: 67.8 nM | apparent Kd [4]: 612 nM

UGGGUAAGUGUAGGAUAUUUAUAUUAAUAGUAUGGAGAAGGACAUGAGGAUCACCCAUGUACAGGAAGUUGCCCAUUUCCUCUC
apparent Kd [3]: 579 nM | apparent Kd [4]: 495 nM

UGUCACGUAGUAGGAUAUGACAUGAGGAUCACCCAUGUUAACUCUAACCUCGAGGAUCGUCAUGGUCAGAAGGACUCAGACAAG
apparent Kd [3]: 209 nM | apparent Kd [4]: 75.9 nM

UUAAUGUGAGGAUAUCAGGUGUGAUAGAGUAAUGGUAAAUCUGAGAAGGCACAUGAGGAUCACCCAUGUUCUUC
apparent Kd [3]: 23 nM | apparent Kd [4]: 33.8 nM

UCUCUGCGAGGAUAUACGUUUGCGCGCUUUCGUUUGCGCGUACAUGAGGAUCACCCAUGUAGAAGGCGCGUUUC
apparent Kd [3]: 13.2 nM | apparent Kd [4]: 14.1 nM

GGCAAAUGAGCAGGAUAUACAGUACAUGCCUAAUGGAUUCACGCACAUGAGGAUCACCCAUGUACGUAGAAGGGCUCCGAGGAG
apparent Kd [3]: 12.2 nM | apparent Kd [4]: 14.4 nM

UUUCUUGAUGUCAGGAUAUCGGGCACAAAAUCUAACGAGAAGGGACAUGAGGAUCACCCAUGUACGUUUUUGGG
apparent Kd [3]: 92.9 nM | apparent Kd [4]: 249 nM

UAGGACUACGUAGGAUAUUAAAUCAUGUACUACAUGAGGAUCACCCAUGUUAAUUUAUCAUCAGCUGAGAAGGACGUGGUAAAU
apparent Kd [1]: 104 nM | apparent Kd [2]: 61.7 nM

UCUAUAAGAAAAUAGACGAAGUGGCCAGAAGGUGAAUGCCACAUGAGGAUCACCCAUGUUUCGAUCAAGGAUAUGGUUUCUCAC
apparent Kd [1]: 383 nM | apparent Kd [2]: 99.1 nM

CCGGAAACGGGUAGCUCACAUGAGGAUCACCCAUGUAAAACACAGGAUAUGGAUCCUAAUUGGAUCCAGAAGGGUGUGAGCUAC
apparent Kd [1]: 40.1 nM | apparent Kd [2]: 23.6 nM

CCGGAAACGGGUAGCCUGACAUGAGGAUCACCCAUGUAAUCCGAGGAUAUGGAUCCUAAUUGGAUCCAGAAGGUGGCAGGCUAC
apparent Kd [1]: 463 nM | apparent Kd [2]: 127 nM

AGUCGGAGCAGAGGAUAUACAUGAGGAUCACCCAUGUAAUAAGAUCAAGCCUGGAAACAGGCAAUGUAGAAGGCUGCUCCGACA
apparent Kd [3]: 34.2 nM | apparent Kd [4]: 338 nM

UGAAAUCAUGUAGGAUAUGCAUGGCGAAGCUACGCAGAAGGACAUGAGGAUCACCCAUGUUCUAGCUACCGGAUACGGUGGCAA
apparent Kd [3]: 23.1 nM | apparent Kd [4]: 116 nM

UAGUGGCAAGGAUAUACAGAGGAGAGGAUUGCAAGAGGUGGACAUGAGGAUCACCCAUGUAGAAGGUGCAGAGA
apparent Kd [3]: 239 nM | apparent Kd [4]: 281 nM
